# Screening data as filed in PubChem BioAssay.
# An excerpt weighted towards active compounds, which were near 3.7% of everything screened.
# MPTP inh = mitochondrial permeability transition pore inhibitors, primary screen, biochemical, isolated mouse mitochondria, absorbance. Ca2+ swelling absorbance, 30 min. inhibition, % at 10 µM. 360,000 tested, 1.4% active. AID 602449, 2012;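 active = inhibition of 50% or more, scaled per plate between neutral and stimulator controls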
# aDG glyco up = activators of alpha-DG glycosylation, primary screen, uHTS, Pro5-aDG cells, AlphaScreen | alpha-DG glycosylation AlphaScreen (IIH6); 0% Pro5, 100% B10-LARGE cell signal | activation, % at 10 µM | 360,000 tested, 0.22% active | AID 624168, 2012;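 active = activation of at least 8% versus controls, or a plate z-score of at least 8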;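 also: Pro5 are CHO cells carrying HIG-tagged alpha-DG that lacks glycosylation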
# procasp7 counter = procaspase-7 activators, primary screen, counter-screen for procaspase-3 activator project, biochemical, absorbance, HTS, human; Caspase-7 (Homo sapiens), P55210; recombinant procaspase-7, Ac-DEVD-pNA absorbance 405 nm; D23A/D198A/D206A triple mutant, cannot self-cleave; scale: DMSO 0, 5 µM enzyme 100; activation, % at 8.5 µM; 330,000 tested, 0.093% active; AID 463210, 2010;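 active = percent activation above the screen-wide mean plus 3 SD, cut at about 25% in these data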
# Target sequence (P55210 whole entry D23A/D198A/D206A): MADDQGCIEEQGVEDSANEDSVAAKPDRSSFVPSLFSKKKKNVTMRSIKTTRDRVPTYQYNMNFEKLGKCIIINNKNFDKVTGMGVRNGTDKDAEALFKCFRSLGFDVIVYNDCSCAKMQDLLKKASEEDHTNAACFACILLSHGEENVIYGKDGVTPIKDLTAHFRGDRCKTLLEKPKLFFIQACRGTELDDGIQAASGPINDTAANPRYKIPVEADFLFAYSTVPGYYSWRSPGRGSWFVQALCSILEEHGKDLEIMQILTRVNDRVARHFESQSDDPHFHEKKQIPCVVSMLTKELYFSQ
#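 Assay system – Uncleavable procaspase-7 mutant enzyme · Quantity – 2 µM procaspase-7 mutant as dispensed · Times – 1 h preincubation, 2 h reaction · Dosing – single nominal 8.5 µM compound dose, 0.8% DMSO final · Buffer or medium – Zinc-free 50 mM HEPES buffer, pH 7.4, with NaCl and Triton X-100 · Detection – Epi-absorbance of released pNA at 405 nm, two timepoints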
# procasp3 activ = activators of human procaspase-3 D3A mutant, primary screen, biochemical, absorbance, PC-3 D3A mutant, single concentration; recombinant procaspase-3 D3A, Ac-DEVD-pNA absorbance 405 nm; activation, % at 8.5 µM; 330,000 tested, 0.11% active;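 active = activation above the mean of all tested compounds plus 3 SD, cut at about 21% in these data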
# Target sequence (P42574 whole entry D9A/D28A/D175A): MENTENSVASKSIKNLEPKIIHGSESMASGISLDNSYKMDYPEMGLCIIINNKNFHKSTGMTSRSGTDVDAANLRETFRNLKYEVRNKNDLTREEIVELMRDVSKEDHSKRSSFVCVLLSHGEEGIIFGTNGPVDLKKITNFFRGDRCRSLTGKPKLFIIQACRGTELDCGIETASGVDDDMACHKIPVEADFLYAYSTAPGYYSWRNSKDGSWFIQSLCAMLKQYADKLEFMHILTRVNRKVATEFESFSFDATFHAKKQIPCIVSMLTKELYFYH
#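 System: Procaspase-3 D3A mutant. Medium: Zinc-free 300 mM NaCl, 50 mM HEPES, 0.01% Triton X-100. Schedule: 1 h preincubation plus 2 h reaction at 25 °C. Measured by: 405 nm absorbance of p-nitroaniline, reads at 0 and 120 min. Read-out: percent activation relative to control range.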
# NR3A LBD binder = binders of NR3A ligand-binding domain, primary screen, biophysical, differential scanning fluorimetry, uHTS | Glutamate receptor ionotropic, NMDA 3A (GRIN3A) ligand-binding domain | Tm shift relative to glycine control, % at 25 µM | 340,000 tested, 2.5% active | AID 1259313, 2017 | NR3A LBD differential scanning fluorimetry, Tm shift; 0% = protein alone, 100% = glycine-bound protein;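 active = melting temperature shift of at least 10% of the positive control shift, at one fixed dose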
# Numbers stand for hits; n = inactive; x = no result given.
SMILES,MPTP inh,aDG glyco up,procasp7 counter,procasp3 activ,NR3A LBD binder
Cc1cccc(CSCC(=O)N2CCN(S(=O)(=O)c3ccccc3C#N)CC2)c1,n,n,x,x,x
Cc1ccc2oc(=O)c3cnn(CC(=O)NCCC(C)C)c3c2c1,n,n,n,n,13
CCCNC(=O)C1(C)CCCN(C(=O)c2ccc(F)cc2Cl)C1 (stereo unspecified),n,n,x,x,x
Cc1cc(C(=O)N2CCCC(C)(C(=O)NS(=O)(=O)C3CC3)C2)nn1C(C)(C)C (stereo unspecified),n,n,x,x,x
Cc1ccc(C(=O)Nc2ccc(Nc3ccccc3)cc2)cc1Br,n,n,n,n,25
COc1ccc(/C=N/NC(=S)N[C@H]2CC3CCC2C3)cc1 (stereo partly specified),n,n,n,n,26
CCCNS(=O)(=O)c1ccc2c(c1)n(C)c(=O)n2C,n,n,n,n,n
Cc1ccc2nc(C3CCCN(C(=O)NCc4ccccc4)C3)[nH]c2c1 (stereo unspecified),n,n,n,n,16
O=C(CSc1nc2ccccc2c(=O)n1-c1ccc(F)cc1F)c1c[nH]c2ccccc12,n,n,n,n,19.2
Cc1cccc(C)c1-n1nnnc1C(c1ccnc2ccccc12)N(C)Cc1ccccc1 (stereo unspecified),n,n,x,x,x
CCc1ccc(NC(=O)CSc2nc3[nH]ncc3c(=O)[nH]2)cc1,n,n,n,n,n
CSc1ccccc1C(=O)N1CCN(S(=O)(=O)c2sc(C(=O)O)c(C)c2C(=O)O)CC1,n,n,n,n,n
Cc1ccccc1NC(=O)Cc1nc(COC(=O)CSc2ccc(F)cc2)cs1,n,n,x,x,x
Cc1ccc(OCCN2CCC2(C)C(=O)NCc2ccc(C(F)(F)F)cc2)cc1 (stereo unspecified),n,n,x,x,x
COc1ccc(NC(=O)CSc2nnc(-c3cccc(O)c3)o2)cc1,n,n,n,n,14
CCc1nc2ccc(C(=O)NCc3ccc4c(c3)OCO4)cn2c1N(C)Cc1ccc(OC)cc1,n,n,x,x,x
Cc1cc(C(=O)NNC(=O)Nc2ccc(Cl)cc2)no1,n,n,n,n,n
Cc1ccc(C)c(OCC(=O)Nc2ccc3c(c2)OCO3)c1C,n,n,n,n,n
CC(=O)Nc1ccc(S(=O)(=O)N2CCSc3ccccc32)cc1,n,n,n,n,n
C(=C\c1ccco1)/C1=NN(c2ccccc2)C(c2ccco2)C1 (stereo unspecified),n,7.2,n,n,n
O=C(Nc1cccc(C(=O)O)c1)Nc1ccc2c(c1)OCO2,n,n,n,n,24
O=C(CC1CCCC1)NNC(=O)c1ccc(Br)cc1,n,n,n,n,n
O=C(Nc1ccc2ncccc2c1)c1cccc(Br)c1,n,n,n,n,22
O=C(CCNC(=O)c1ccc(Cl)cc1)Nc1cccc(S(=O)(=O)N2CCCCCC2)c1,n,n,n,n,28.6
COc1ccc(N2CCN(C(=O)COC(=O)c3nc(Cl)ccc3Cl)CC2)cc1,n,n,x,x,x
SMILES,MPTP inh,aDG glyco up,procasp7 counter,procasp3 activ,NR3A LBD binder
CC(=O)Nc1cc(-c2ccccc2Cl)cn2c(-c3ccc(S(C)(=O)=O)cc3)cnc12,n,n,x,x,x
Cc1c(C(=O)NC(=S)NCC(C)C)oc2ccccc12,n,n,n,n,17.9
Cc1ccc(NC(=O)CS(=O)CC(=O)NCCCc2ccccc2)cc1Cl (stereo unspecified),n,n,n,n,n
Cc1ccc(S(=O)(=O)N2CCOC2CNC(=O)C(=O)NCc2ccc(Cl)cc2)cc1 (stereo unspecified),n,n,n,n,12.6
O=C(CCCN=C1NS(=O)(=O)c2ccccc21)OCC(=O)c1ccccc1Cl,n,n,n,n,n
CC1Cc2cc(S(=O)(=O)N3CCC(C(=O)N(C)Cc4ccccc4)CC3)ccc2N1C(=O)C1CC1 (stereo unspecified),n,n,n,n,n
O=C(COc1ccccc1)Nc1cc(S(=O)(=O)N2CCOCC2)ccc1N1CCCC1,n,n,n,n,n
CS(=O)(=O)c1ccc2nc(NC(=O)c3ccc(NS(=O)(=O)c4ccc(F)c(F)c4)cc3)sc2c1,n,n,n,n,24
COc1cccc(/C=N/n2c(N)c(S(=O)(=O)c3cccs3)c3nc4ccccc4nc32)c1,n,n,n,n,n
CCOc1ccc(NC(=S)NNC(=O)c2cc(Br)ccc2Cl)cc1,n,n,n,n,n
CCCCC(CC)Cn1c(N)c(C#N)c2nc3ccccc3nc21 (stereo unspecified),n,n,n,n,10.9
O=C(Nc1ccccc1)c1oc2ccccc2c1NC(=O)C1CC1,n,n,n,n,13
Cc1cccc(C(=O)OCC(=O)c2c(C)[nH]c3ccccc23)c1O,n,n,n,n,29
CC1CCN(c2ccc(/C=C(\C#N)c3nn(-c4ccccc4)c(N)c3C#N)cc2[N+](=O)[O-])CC1,n,n,n,n,10
COc1ccccc1NC(=O)Nc1ccc(NC(=O)c2ccccc2O)cc1,n,n,n,n,32.0
O=C(c1ccc(F)cc1F)N1CCN(S(=O)(=O)c2ccc3c(c2)OCCO3)CC1,n,n,n,n,n
N#Cc1cccc(N=c2ssnc2Cl)c1,x,x,x,x,26.9
O=C(Nc1cccc(O)c1)c1cc(-c2cccs2)on1,n,n,n,n,15
O=C(COC(=O)c1ccccc1Cc1ccccc1)Nc1ccc(SC(F)F)cc1,n,n,n,n,19
COCCN(C(=O)COC(=O)Cc1ccc(Cl)cc1Cl)c1c(N)n(Cc2ccccc2)c(=O)[nH]c1=O,n,n,n,n,n
CCCc1cc(-c2n[nH]c(C)c2-c2ccc(C(=O)OCC)o2)c(O)cc1O,n,n,n,n,35
CCCNC(=O)C1(C)CCCN(C(=O)c2c(F)ccc(C)c2F)C1 (stereo unspecified),n,n,x,x,x
O=C(/C=C/c1ccccc1)c1c[nH]c2ccccc12,n,n,n,n,25
